Test results taken from ChEMBL document CHEMBL1153929, “Exploration and synthesis of curcumin analogues with improved structural stability both in vitro and in vivo as cytotoxic agents” (Bioorg Med Chem, 2009).

Legend:
[1] = Hydrolytic stability assessed as compound degradation at 2 mg in sodium dihydrogen phosphate buffered 0.3% sodium carboxymethylcellulose solution at pH 7.4 after 45 hrs by HPLC; format: physicochemical; settings: read-out: Activity
Procedure, shortened: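 2 mg of sample was vortexed into 1 ml of 0.3% (w/v) CMCNa solution in phosphate buffer at pH 7.4 and kept in the dark at 37 °C. HPLC peak areas were recorded. Degradation = (area at 0 h − area at end time) / area at 0 h × 100%.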

[2] = Metabolic stability in Sprague-Dawley rat plasma assessed as drug recovery at 0.2 ug/ml by RP-HPLC; format: ADME, cell-free; settings: read-out: Stability
[3] = Metabolic stability in Sprague-Dawley rat plasma assessed as drug recovery at 3.2 ug/ml by RP-HPLC; format: ADME, cell-free; settings: read-out: Stability
[4] = Metabolic stability in Sprague-Dawley rat plasma assessed as drug recovery at 0.8 ug/ml by RP-HPLC; format: ADME, cell-free; settings: read-out: Stability
[5] = AUC (0 to t) in healthy Sprague-Dawley rat at 500 mg/kg, po administered as single dose; format: ADME, organism-based; parameters: dose 500 mg/kg, route oral; settings: plasma
Procedure, shortened: (§1)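 Four rats per group, dosed once by oral gavage at 500 mg/kg, suspended with the aid of 1% CMCNa. Blood (0.5 ml) was taken from the orbital venous plexus at 0.083, 0.25, 0.5, 1, 2, 4 and 8 h. Plasma (200 µl) was extracted with ethyl acetate/chloroform and assayed by isocratic HPLC on an ODS2 column. Parameters came from non-compartmental analysis.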

[6] = AUC (0 to infinity) in healthy Sprague-Dawley rat at 500 mg/kg, po administered as single dose; format: ADME, organism-based; parameters: dose 500 mg/kg, route oral, time infinity; settings: plasma; procedure, shortened: as §1
[7] = Half life in healthy Sprague-Dawley rat at 500 mg/kg, po administered as single dose; format: ADME, organism-based; parameters: dose 500 mg/kg, route oral; settings: in vivo; procedure, shortened: as §1
[8] = Mean residence time (0 to t) in healthy Sprague-Dawley rat at 500 mg/kg, po administered as single dose; format: ADME, organism-based; parameters: dose 500 mg/kg, route oral; settings: in vivo; procedure, shortened: as §1
[9] = Mean residence time (0 to infinity) in healthy Sprague-Dawley rat at 500 mg/kg, po administered as single dose; format: ADME, organism-based; parameters: dose 500 mg/kg, route oral; settings: in vivo; procedure, shortened: as §1
[10] = Apparent oral clearance in healthy Sprague-Dawley rat at 500 mg/kg, po administered as single dose; format: ADME, organism-based; parameters: dose 500 mg/kg, route oral; settings: in vivo; procedure, shortened: as §1
[11] = Cmax in healthy Sprague-Dawley rat at 500 mg/kg, po administered as single dose; format: ADME, organism-based; parameters: dose 500 mg/kg, route oral; settings: in vivo; procedure, shortened: as §1
[12] = Tmax in healthy Sprague-Dawley rat at 500 mg/kg, po administered as single dose; format: ADME, organism-based; parameters: dose 500 mg/kg, route oral; settings: in vivo; procedure, shortened: as §1
CNE = test: Cytotoxicity against human CNE cells after 72 hrs by MTT assay; format: functional, cell-based
Procedure, shortened: (§2)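 Cells were plated at 5000 per well in 1640 medium with 5% heat-inactivated calf serum and penicillin/streptomycin, at 37 °C and 5% CO2. After 24 h, compounds in DMSO were added at final 100, 33.3, 11.1 and 3.7 µg/ml for 72 h. MTT (5 mg/ml in 0.9% NaCl) was then added for 3 h, the formazan dissolved in DMSO, and absorbance read at 570 nm.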

[13] = Cytotoxicity against human LS 174T cells after 72 hrs by MTT assay; format: functional, cell-based; settings: LS174T; procedure, shortened: as §2
[14] = Chemical stability assessed as compound degradation in 0.1 M phosphate buffer at pH 7.2 within 30 mins; format: physicochemical; settings: read-out: Activity
[15] = Chemical stability assessed as half life in pH 8 buffer containing 10% cyclodextrins; format: physicochemical
Blood [16] = test: Drug level in portal blood of patient with cancer at 3.6 g/day by HPLC; format: ADME, tissue-based; settings: human, read-out: Drug uptake
Blood [17] = test: Drug level in peripheral blood of patient with cancer at 3.6 g/day by HPLC; format: ADME, tissue-based; settings: human, read-out: Drug uptake
[18] = Drug level in bile of patient with cancer at 3.6 g/day by HPLC; format: ADME, tissue-based; settings: human, in vivo; read-out: Drug uptake
Liver = test: Drug level in liver of patient with cancer at 3.6 g/day by HPLC; format: ADME, tissue-based; settings: human, in vivo; read-out: Drug uptake
[19] = Metabolic stability in Sprague-Dawley rat plasma assessed as drug recovery at 0.05 ug/ml by RP-HPLC; format: ADME, cell-free; settings: read-out: Stability
[20] = Plasma concentration in healthy Sprague-Dawley rat at 500 mg/kg, po administered as single dose after 2 hrs; format: ADME, organism-based; parameters: dose 500 mg/kg, route oral; settings: read-out: Drug uptake; procedure, shortened: as §1
BGC-823 = test: Cytotoxicity against human BGC823 cells after 72 hrs by MTT assay; format: functional, cell-based; settings: BGC-823, 72 h; procedure, shortened: as §2
PC-3 = test: Cytotoxicity against human PC3 cells after 72 hrs by MTT assay; format: functional, cell-based; settings: PC-3, 72 h; procedure, shortened: as §2
HeLa = test: Cytotoxicity against human HeLa cells after 72 hrs by MTT assay; format: functional, cell-based; procedure, shortened: as §2
KB (human) = test: Cytotoxicity against human KB cells after 72 hrs by MTT assay
HL-60 (human) = test: Cytotoxicity against human HL60 cells after 72 hrs by MTT assay; settings: HL-60, 72 h
[21] = Metabolic stability in Sprague-Dawley rat plasma assessed as drug recovery at 12.8 ug/ml by RP-HPLC; format: ADME, cell-free; settings: read-out: Stability

degraded at 45 h [1] [%]	remaining at 0.2 ug/ml [2] [%]	remaining at 3.2 ug/ml [3] [%]	AUC(0-t) [5] [ng·h/mL]	AUC(0-inf) [6] [ng·h/mL]	half-life [7] [h]	MRT last [8] [h]	MRT inf [9] [h]	CL/F [10] [mL/min/kg]	Cmax [11] [ng/mL]	Tmax [12] [h]	Compound	IC50 (CNE) [µM]	IC50 [13] [µM]	IC50 (BGC-823) [µM]	IC50 (PC-3) [µM]	IC50 (HeLa) [µM]	other results
0	96.4	97.6	2960	4910	5.96	2.96	8.48	2090	822	1	COc1cc(/C=C/C(=O)/C=C/c2ccc(O)c(OC)c2)ccc1O	6.8	3.7				remaining at 0.8 ug/ml [4]: 98.3%
> 64	98.2	98.7	275	672	2.41	3.44	22.7		91	0.5	COc1cc(/C=C/C(=O)CC(=O)/C=C/c2ccc(O)c(OC)c2)ccc1O [CURCUMIN]	32.8	6.4	16.7	15	17.5	degraded at 0.5 h [14]: 92%; half-life [15]: 10.5 h; concentration (Blood [16]): 1300 nM; concentration (Blood [17]): 1300 nM; concentration [18]: 1300 nM; concentration (Liver): 1300 nM; remaining at 0.05 ug/ml [19]: 97.7%; concentration at 2 h [20]: 40 ng/mL; IC50 (KB (human)): 35.9 µM; IC50 (HL-60 (human)): 11.6 µM
0	96.5	97.1	12100	14900	2.92	2.49	4.16	650	4100	0.25	O=C(/C=C/c1ccccc1Br)/C=C/c1ccccc1Br		4	16.1	15.4	34.2	remaining at 12.8 ug/ml [21]: 95.2%
